Experimental data as given in ChEMBL document CHEMBL3526018, “Metabolites of PPI-2458, a selective, irreversible inhibitor of methionine aminopeptidase-2: structure determination and in vivo activity” (Drug Metab Dispos, 2013).
pKi: −log10 of the molar value. The source made the active and inactive calls. No cut-off for these calls is given here.

Tests used:
Cytochrome P450 3A4 [1] = target: T1, Cytochrome P450 3A4 (Homo sapiens, UniProt P08684); assay: Inhibition of CYP3A4 activity in human liver microsomes using nifedipine as a substrate by LC/MS analysis; type: ADME
Cytochrome P450 3A4 [2] = target: T1, Cytochrome P450 3A4; assay: Inhibition of CYP3A4 activity in human liver microsomes using testosterone as a substrate by LC/MS analysis; type: ADME
[3] = target: Methionine aminopeptidase 2 (Homo sapiens) (UniProt P50579); assay: Inhibition of human MetAP2 assessed as remaining enzyme activity after 1 hr
In short: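 The hMetAP2 assay follows the fraction of active enzyme remaining during an 8 h incubation with inhibitor, relative to an enzyme-only control.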

Rattus norvegicus [4] = assay: Inhibition of MetAP2 level in Sprague-Dawley rat thymus assessed as free enzyme level at 0.3 mg/kg, iv by ELISA; type: functional, organism-based; design: dose 0.3 mg/kg
In short: (§1)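 Male Sprague-Dawley rats (200-225 g, n=3 per group) were dosed once IV at 0.3 mg/kg or PO at 0.3 or 3.0 mg/kg, in 11% HPCD in water. Blood, liver, lung, thymus and pooled non-mesenteric lymph nodes were taken at ~24 h and lysed or homogenized with NP-40. Free MetAP2 was measured by ELISA and expressed as % of vehicle.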

Rattus norvegicus [5] = assay: Inhibition of MetAP2 level in Sprague-Dawley rat lung assessed as free enzyme level at 0.3 mg/kg, iv by ELISA; type: functional, organism-based; design: dose 0.3 mg/kg; in short: as §1
Liver microsome [6] = assay: Metabolic stability in human liver microsomes assessed as retention time of ((3R,4S,5S,6R)-4-((2R,3R)-3-((E)-4-hydroxy-3-methylbut-2-en-1-yl)-2-methyloxiran-2-yl)-5-methoxy-1-oxaspiro[2.5]octan-6-yl((R)-1-amino-3-methyl-1-oxobutan-2-yl)carbamate) at 5 mM by LC/MS analysis; type: ADME; details: 5000 µM
In short: (§2)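 Liver microsomes (pooled male/female) in 100 mM KPO4 pH 7.4 with PPI-2458 (5 mM stock), pre-incubated 5 min at 37°C, then 10 mM NADPH added; 20 min at 37°C with shaking. Time-zero and no-NADPH controls. Quenched with CH3CN; supernatant dried and redissolved in water. Analysed by LC-MS, ESI+ full scan 300–800 amu, C18 column, 10→50% B gradient.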

Liver microsome [7] = assay: Metabolic stability in dog liver microsomes assessed as retention time of ((3R,4S,5S,6R)-4-((2R,3R)-3-(((R)-3,3-dimethyloxiran-2-yl)methyl)-2-methyloxiran-2-yl)-5-methoxy-1-oxaspiro[2.5]octan-6-yl ((R)-1-amino-3-methyl-1-oxobutan-2-yl)carbamate) at 5 mM by LC/MS analysis; type: ADME, Canis lupus familiaris; details: 5000 µM
Liver microsome [8] = assay: Metabolic stability in dog liver microsomes assessed as retention time of ((3R,4S,5S,6R)-4-((2R,3R)-3-((E)-4-hydroxy-3-methylbut-2-en-1-yl)-2-methyloxiran-2-yl)-5-methoxy-1-oxaspiro[2.5]octan-6-yl((R)-1-amino-3-methyl-1-oxobutan-2-yl)carbamate) at 5 mM by LC/MS analysis; type: ADME, Canis lupus familiaris; details: 5000 µM
[9] = Metabolic stability in monkey liver microsomes assessed as retention time of ((3R,4S,5S,6R)-5-methoxy-4-((2R,3R)-2-methyl-3-(3-methylbut-2-en-1-yl)oxiran-2-yl)-1-oxaspiro[2.5]octan-6-yl ((R)-1-amino-3-hydroxy-3-methyl-1-oxobutan-2-yl)carbamate) at 5 mM by LC/MS analysis; type: ADME, Macaca mulatta; details: rhesus monkey, 5000 µM; in short: as §2
Rattus norvegicus [10] = assay: Inhibition of MetAP2 level in Sprague-Dawley rat thymus assessed as free enzyme level at 0.3 mg/kg, po by ELISA; type: functional, organism-based; design: dose 0.3 mg/kg; in short: as §1
Rattus norvegicus [11] = assay: Inhibition of MetAP2 level in Sprague-Dawley rat liver assessed as free enzyme level at 0.3 mg/kg, iv by ELISA; type: functional, organism-based; design: dose 0.3 mg/kg; in short: as §1
Rattus norvegicus [12] = assay: Inhibition of MetAP2 level in Sprague-Dawley rat thymus assessed as free enzyme level at 3 mg/kg, po by ELISA; type: functional, organism-based; design: dose 3 mg/kg; in short: as §1
Rattus norvegicus [13] = assay: Inhibition of MetAP2 level in Sprague-Dawley rat whole blood assessed as free enzyme level at 3 mg/kg, po by ELISA; type: functional, organism-based; design: dose 3 mg/kg; in short: as §1
Liver microsome [14] = assay: Metabolic stability in rat liver microsomes assessed as retention time of ((3R,4S,5S,6R)-4-((2R,3R)-3-((E)-4-hydroxy-3-methylbut-2-en-1-yl)-2-methyloxiran-2-yl)-5-methoxy-1-oxaspiro[2.5]octan-6-yl((R)-1-amino-3-methyl-1-oxobutan-2-yl)carbamate) at 5 mM by LC/MS analysis; type: ADME; details: 5000 µM; in short: as §2
CYP3A4 (Homo sapiens) [15] = assay: Activity of human recombinant CYP3A4 assessed as ((3R,4S,5S,6R)-5-methoxy-4-((2R,3R)-2-methyl-3-(3-methylbut-2-en-1-yl)oxiran-2-yl)-1-oxaspiro[2.5]octan-6-yl ((R)-1-amino-3-hydroxy-3-methyl-1-oxobutan-2-yl)carbamate) formation; details: recombinant enzyme
CYP3A4 (Homo sapiens) [16] = assay: Activity of human recombinant CYP3A4 assessed as ((3R,4S,5S,6R)-4-((2R,3R)-3-(((R)-3,3-dimethyloxiran-2-yl)methyl)-2-methyloxiran-2-yl)-5-methoxy-1-oxaspiro[2.5]octan-6-yl ((R)-1-amino-3-methyl-1-oxobutan-2-yl)carbamate) formation; details: recombinant enzyme
CYP3A4 (Homo sapiens) [17] = assay: Activity of human recombinant CYP3A4 assessed as ((3R,4S,5S,6R)-4-((2R,3R)-3-(((S)-3,3-dimethyloxiran-2-yl)methyl)-2-methyloxiran-2-yl)-5-methoxy-1-oxaspiro[2.5]octan-6-yl ((R)-1-amino-3-methyl-1-oxobutan-2-yl)carbamate) formation; details: recombinant enzyme
CYP3A5 (Homo sapiens) [18] = assay: Ratio of Vmax to Km for human recombinant CYP3A5 assessed as ((3R,4S,5S,6R)-4-((2R,3R)-3-(((S)-3,3-dimethyloxiran-2-yl)methyl)-2-methyloxiran-2-yl)-5-methoxy-1-oxaspiro[2.5]octan-6-yl ((R)-1-amino-3-methyl-1-oxobutan-2-yl)carbamate) formation; details: recombinant enzyme
CYP3A5 (Homo sapiens) [19] = assay: Activity of human recombinant CYP3A5 assessed as ((3R,4S,5S,6R)-4-((2R,3R)-3-((E)-4-hydroxy-3-methylbut-2-en-1-yl)-2-methyloxiran-2-yl)-5-methoxy-1-oxaspiro[2.5]octan-6-yl((R)-1-amino-3-methyl-1-oxobutan-2-yl)carbamate) formation per pmol of enzyme

T1 sequence (P08684 whole entry): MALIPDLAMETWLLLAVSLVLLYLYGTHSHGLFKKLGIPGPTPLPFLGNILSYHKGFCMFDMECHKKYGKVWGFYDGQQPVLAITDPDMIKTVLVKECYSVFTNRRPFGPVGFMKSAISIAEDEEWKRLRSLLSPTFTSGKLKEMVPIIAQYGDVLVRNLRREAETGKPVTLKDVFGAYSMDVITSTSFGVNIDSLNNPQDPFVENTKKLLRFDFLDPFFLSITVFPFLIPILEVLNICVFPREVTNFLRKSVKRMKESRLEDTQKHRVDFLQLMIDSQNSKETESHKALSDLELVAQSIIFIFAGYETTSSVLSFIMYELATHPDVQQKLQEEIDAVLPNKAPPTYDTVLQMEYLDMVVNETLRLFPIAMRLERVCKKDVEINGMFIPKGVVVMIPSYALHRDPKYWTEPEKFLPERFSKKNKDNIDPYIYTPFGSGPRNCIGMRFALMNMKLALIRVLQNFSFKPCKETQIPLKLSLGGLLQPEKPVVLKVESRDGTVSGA
Sequence of Methionine aminopeptidase 2 (Homo sapiens) (P50579 2-478 limits assumed): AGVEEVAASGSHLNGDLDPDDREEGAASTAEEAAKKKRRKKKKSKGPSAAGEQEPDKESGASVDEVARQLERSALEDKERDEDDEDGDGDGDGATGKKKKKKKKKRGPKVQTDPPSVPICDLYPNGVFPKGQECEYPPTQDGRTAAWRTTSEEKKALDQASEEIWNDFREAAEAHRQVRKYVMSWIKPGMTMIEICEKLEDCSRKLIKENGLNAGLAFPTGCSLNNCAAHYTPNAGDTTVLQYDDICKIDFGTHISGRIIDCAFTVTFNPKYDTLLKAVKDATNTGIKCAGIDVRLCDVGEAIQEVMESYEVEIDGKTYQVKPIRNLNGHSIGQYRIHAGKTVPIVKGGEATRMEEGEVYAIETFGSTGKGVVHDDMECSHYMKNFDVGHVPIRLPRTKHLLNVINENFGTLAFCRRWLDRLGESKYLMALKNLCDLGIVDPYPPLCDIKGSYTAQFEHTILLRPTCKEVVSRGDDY

pKi (Cytochrome P450 3A4 [1]): 3.39
pKi (Cytochrome P450 3A4 [2]): 3.54
Activity [3]: 12%
Drug metabolism (Liver microsome [6]): metabolite_detected
Drug metabolism (Liver microsome [7]): metabolite_detected
Drug metabolism (Liver microsome [8]): metabolite_detected
Drug metabolism [9]: metabolite_detected
Drug metabolism (Liver microsome [14]): metabolite_detected
Km (CYP3A4 (Homo sapiens) [15]): 27 µM
Km (CYP3A4 (Homo sapiens) [16]): 17 µM
Km (CYP3A4 (Homo sapiens) [17]): 15 µM
Vmax/Km (CYP3A5 (Homo sapiens) [18]): 0.09 µL/min
Vmax (CYP3A5 (Homo sapiens) [19]): 0.8 pmol/min
SMILES: CO[C@@H]1[C@H](OC(=O)N[C@@H](C(N)=O)C(C)C)CC[C@]2(CO2)[C@H]1[C@@]1(C)O[C@@H]1CC=C(C)C [PPI-2458]
inhibition (Rattus norvegicus [4]): Active
inhibition (Rattus norvegicus [5]): Active
inhibition (Rattus norvegicus [10]): Active
inhibition (Rattus norvegicus [11]): Active
inhibition (Rattus norvegicus [12]): Active
inhibition (Rattus norvegicus [13]): Active
